Experimental findings from ChEMBL document CHEMBL3351355, “Structure-affinity/activity relationships of 1,4-dioxa-spiro[4.5]decane based ligands at α1 and 5-HT1A receptors” (Eur J Med Chem, 2014) are described below.

For one test, the species on record is Rattus norvegicus. Nature of the test: Selectivity ratio of Kb for alpha1D adrenoceptor in Wistar rat thoracic aorta to Kb for alpha1B adrenoceptor in Wistar rat spleen. The test is classed as tissue-based.
For test [1], the target named is T1, Alpha-1D adrenergic receptor (Homo sapiens, UniProt P25100).
T1 sequence (P25100 whole entry): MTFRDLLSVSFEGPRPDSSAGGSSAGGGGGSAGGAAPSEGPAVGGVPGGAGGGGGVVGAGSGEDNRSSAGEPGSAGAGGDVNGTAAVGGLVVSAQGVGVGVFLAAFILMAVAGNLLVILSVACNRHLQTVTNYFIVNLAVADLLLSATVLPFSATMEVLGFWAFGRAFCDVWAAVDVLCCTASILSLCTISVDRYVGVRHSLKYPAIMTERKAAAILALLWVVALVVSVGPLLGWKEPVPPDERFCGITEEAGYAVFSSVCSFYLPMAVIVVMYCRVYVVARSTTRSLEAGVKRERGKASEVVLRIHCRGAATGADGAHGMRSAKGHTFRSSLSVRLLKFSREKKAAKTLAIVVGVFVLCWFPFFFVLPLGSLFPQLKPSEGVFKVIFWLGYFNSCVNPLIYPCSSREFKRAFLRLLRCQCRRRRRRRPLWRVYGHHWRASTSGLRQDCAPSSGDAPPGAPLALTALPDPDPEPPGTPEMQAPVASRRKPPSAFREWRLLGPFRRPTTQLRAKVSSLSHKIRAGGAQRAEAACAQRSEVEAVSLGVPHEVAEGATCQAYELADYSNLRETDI
The test is described as follows: Displacement of [3H]prazosin from human recombinant alpha1D adrenoceptor expressed in CHO cells after 30 mins by liquid scintillation counting. The test is classed as cell-based. A digest of the protocol: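 CHO cells were stably transfected by electroporation with each human α1 subtype. Membranes (70 µg protein) were incubated in 50 mM Tris pH 7.4 with 0.1–0.4 nM [3H]prazosin and competitor (1 pM–1 µM) for 30 min at 25 °C. Nonspecific binding with 10 µM tamsulosin. Filtration and scintillation counting. pKi from 2–3 experiments in duplicate.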
(In general: Loss of bound radioactivity is the signal in a displacement assay; it reports binding, not function.)

The target of test [2] is T2, Alpha-1A adrenergic receptor (Rattus norvegicus) (UniProt P43140).
T2 sequence (whole entry): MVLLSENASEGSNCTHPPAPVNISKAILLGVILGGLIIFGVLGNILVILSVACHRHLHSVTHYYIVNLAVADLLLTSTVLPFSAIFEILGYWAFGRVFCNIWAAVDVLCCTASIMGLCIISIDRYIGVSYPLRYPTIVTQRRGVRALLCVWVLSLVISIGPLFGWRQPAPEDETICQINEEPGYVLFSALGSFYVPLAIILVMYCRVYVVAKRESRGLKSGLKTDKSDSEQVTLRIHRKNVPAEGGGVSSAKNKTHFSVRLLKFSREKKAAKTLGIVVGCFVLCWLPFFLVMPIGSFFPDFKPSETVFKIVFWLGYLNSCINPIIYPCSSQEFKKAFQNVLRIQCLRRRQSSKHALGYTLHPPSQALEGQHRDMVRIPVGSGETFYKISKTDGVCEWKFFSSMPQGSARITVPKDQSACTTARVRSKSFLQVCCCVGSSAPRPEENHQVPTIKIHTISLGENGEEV
Nature of the test: Antagonist activity at alpha1A adrenoceptor in Wistar rat vas deferans assessed as noradrenaline-induced contractions after 30 mins.

Test [3] has as its target T3, 5-hydroxytryptamine receptor 1A (Homo sapiens, UniProt P08908).
T3 sequence (P08908 whole entry): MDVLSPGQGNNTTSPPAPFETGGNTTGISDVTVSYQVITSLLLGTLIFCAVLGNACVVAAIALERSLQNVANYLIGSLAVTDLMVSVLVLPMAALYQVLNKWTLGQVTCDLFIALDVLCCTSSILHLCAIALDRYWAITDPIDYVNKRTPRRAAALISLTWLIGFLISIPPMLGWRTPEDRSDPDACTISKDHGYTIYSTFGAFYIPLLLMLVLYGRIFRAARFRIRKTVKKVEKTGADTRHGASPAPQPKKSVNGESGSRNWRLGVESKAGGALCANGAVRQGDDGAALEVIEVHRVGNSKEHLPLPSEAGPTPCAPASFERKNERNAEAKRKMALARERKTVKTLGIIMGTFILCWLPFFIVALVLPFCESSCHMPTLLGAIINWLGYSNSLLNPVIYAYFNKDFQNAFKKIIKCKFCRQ
The test is described as follows: Displacement of [3H]8-OH-DPAT from human recombinant 5-HT1A receptor expressed in HeLa cells after 30 mins by liquid scintillation counting. Format: cell-based. A digest of the protocol: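 HeLa cells stably carrying genomic clone G-21 were grown in DMEM with 10% FCS, then lysed in Tris/EDTA pH 7.4. Membranes (80–90 µg protein) were incubated in 50 mM Tris, 2.5 mM MgCl2, 10 µM pargyline, pH 7.4, with 1 nM [3H]8-OH-DPAT and competitor (1 pM–1 µM) for 30 min at 30 °C, in triplicate. Nonspecific binding with 10 µM 5-HT. pKi from 2–3 experiments.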

Test [4] addresses T4, 5-hydroxytryptamine receptor 1A (Homo sapiens) (UniProt P08908).
T4 sequence (whole entry): T3 sequence (P08908 whole entry)
Nature of the test: Agonist activity at human recombinant 5-HT1A receptor expressed in HeLa cells after 30 mins by [35S]GTPgammaS binding assay relative to control. Format: functional, cell-based. A digest of the protocol: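 HeLa membranes (50–70 µg protein) in 20 mM HEPES, 3 mM MgSO4, 120 mM NaCl, pH 7.4, preincubated 20 min at 30 °C with 30 µM GDP and drug (0.01 nM–10 µM), then 200 pM [35S]GTPγS added for 30 min at 30 °C. Nonspecific binding with 10 µM GTPγS. Filtration and scintillation counting. Data expressed as % increase over basal, 8-OH-DPAT maximum = 100%. Emax and pD2 derived.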

Test [5] has as its target T4, 5-hydroxytryptamine receptor 1A (Homo sapiens). Nature of the test: Agonist activity at human recombinant 5-HT1A receptor expressed in HeLa cells after 30 mins by [35S]GTPgammaS binding assay. The test is classed as functional, cell-based. In short, it runs like this:
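HeLa membranes expressing human 5-HT1A (50–70 µg protein) in 20 mM HEPES, 3 mM MgSO4, 120 mM NaCl pH 7.4 with 30 µM GDP; test drug 0.01 nM–10 µM, 20 min at 30 °C, then 200 pM [35S]GTPγS for 30 min at 30 °C. Nonspecific with 10 µM GTPγS; filtration and scintillation counting. Emax as % of maximal 8-OH-DPAT stimulation; pD2 = −log EC50.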
Background: Binding of GTPγS marks nucleotide exchange on a G protein.

As a reminder, the Ki is a dissociation constant, usually derived from enzyme kinetics or from competition with a known ligand. Usually pKb stands for the negative decadic logarithm of the Kb, by convention in mol/L. What is called Emax is the maximal effect, on the per cent scale that the assay sets.

Turning to `COc1ccccc1N1CCN(CC2COC3(CCCCC3)O2)CC1` (configuration not stated), the Ratio in the test listed under Rattus norvegicus is 14.4. The inhibition constant (Ki) in test [1] was over 1000 nM; in test [3], 5.13 nM. Also, the pKb in test [2] was determined as 6.78. In addition, in test [4], the Emax amounted to 48%. Besides, the pD2 in test [5] is 8.61.

Regarding `CCCCNC(=O)N1CCC2(CC1)OCC(CN1CCN(c3ccccc3OC)CC1)O2` (configuration not stated), in the test filed under Rattus norvegicus, the Ratio is 0.77. Moreover, the Ki in test [1] is 19.1 nM; in test [3], 79.4 nM. In addition, the pKb in test [2] is 7.38. Further, the maximum response (Emax) in test [4] amounted to 30%. The pD2 in test [5] was found to be 6.53.
